Activity calls are given as the source filed them. No cut-off for these calls is given here.

The target of one assay is T1, Heat shock protein HSP90 (Homo sapiens, UniProt P07900+P08238). Nature of the assay: Inhibition of Hsp90 in human SKBR3 cells assessed as Her2 degradation after 24 hrs by Western blot. The format is cell-based. The conditions noted are these: sk-br-3.
On to `COc1ccc(O)c(O)c1-c1cc(NS(=O)(=O)c2cc(Cl)ccc2Cl)ccc1N`, for which the IC50 is 20 µM.

The test system of the next assay is SK-BR-3. Nature of the assay: cells. As to conditions: Homo sapiens, SK-BR-3, 72 h.
As to `COc1ccc(O)c(O)c1-c1cc(NS(=O)(=O)c2cc(Cl)ccc2Cl)ccc1N`, the IC50 worked out at 6 µM. The same measure, in the same setting: the result for `O=S(=O)(Nc1ccc(O)c(-c2c(O)ccc3c2OCO3)c1)c1cc(Cl)ccc1Cl` reads 4.4 µM; that for `O=S(=O)(Nc1ccc(O)c(-c2c(O)ccc3ccccc23)c1)c1ccc(O)cc1O`, greater than 50 µM.

`O=S(=O)(Nc1ccc(O)c(-c2c(O)ccc3ccccc23)c1)c1cc(Cl)ccc1Cl` displayed an IC50 of 6 µM.

Another assay addresses T1, Heat shock protein HSP90. Nature of the assay: Inhibition of Hsp90 in human SKBR3 cells assessed as interaction with Cy3b-conjugated geldanamycin by FP assay. The format is cell-based. As to conditions: sk-br-3.
Consider `COc1ccc(O)c(O)c1-c1cc(NS(=O)(=O)c2cc(Cl)ccc2Cl)ccc1N`, for which the IC50 was 0.55 µM. On the same count and under the same terms, the result for `O=S(=O)(Nc1ccc(O)c(-c2c(O)ccc3c2OCO3)c1)c1cc(Cl)ccc1Cl` reads 1.7 µM; that for `O=S(=O)(Nc1cccc(-c2c(O)ccc3c2OCO3)c1)c1cc(Cl)ccc1Cl`, 14.5 µM; that for `COc1ccc(S(=O)(=O)Nc2ccc(N)c(-c3c(O)ccc4ccccc34)c2)c(OC)c1`, 25 µM. Still for that read-out and setting: the result for `Cc1ccc(S(=O)(=O)Nc2cccc(-c3c(O)ccc4c3OCO4)c2)cc1` reads 31.3 µM; that for `O=S(=O)(Nc1ccc(O)c(-c2c(O)ccc3ccccc23)c1)c1ccc(O)cc1O`, 1.8 µM. For the molecule `O=S(=O)(Nc1ccc(O)c(-c2c(O)ccc3ccccc23)c1)c1ccccc1`, the IC50 stood at 4.5 µM. Still for that read-out and setting: the value for `N#Cc1cc(S(=O)(=O)Nc2ccc(F)c(-c3c(O)ccc4c3OCO4)c2)ccc1F` was 27 µM; that for `O=S(=O)(Nc1cccc(-c2c(O)ccc3c2OCO3)c1)c1ccc(F)cc1` was 19.6 µM; that for `COc1ccc(S(=O)(=O)Nc2ccc(O)c(-c3c(O)ccc4ccccc34)c2)c(OC)c1` was 2.5 µM. As to `N#Cc1ccccc1S(=O)(=O)Nc1ccc(O)c(-c2c(O)ccc3ccccc23)c1`, the IC50 amounted to 4.5 µM.

With `Nc1ccc(NS(=O)(=O)c2cc(Cl)ccc2Cl)cc1-c1c(O)ccc2ccccc12`, the IC50 was found to be 9.4 µM. The same measure, in the same setting: the result for `O=S(=O)(Nc1ccc(O)c(-c2ccccc2O)c1)c1cc(Cl)ccc1Cl` reads 19.4 µM. Same read-out and setting: the value for `O=[N+]([O-])c1cc(S(=O)(=O)Nc2ccc(F)c(-c3c(O)ccc4c3OCO4)c2)ccc1Cl` was 26 µM.

In the case of `Cc1ccc(S(=O)(=O)Nc2ccc(F)c(-c3c(O)ccc4c3OCO4)c2)cc1`, the IC50 worked out at 28 µM. `Nc1ccc(NS(=O)(=O)c2ccc(O)cc2O)cc1-c1c(O)ccc2ccccc12`: the IC50 is 9.5 µM. Turning to `COc1cc(O)ccc1S(=O)(=O)Nc1ccc(O)c(-c2c(O)ccc3ccccc23)c1`, the IC50 came out at 1.3 µM.

A further assay has as its target T1, Heat shock protein HSP90. The experiment in a line: Inhibition of Hsp90 in human SKBR3 cells assessed as interaction with Cy3b-conjugated geldanamycin upto 50 uM by FP assay. Format: cell-based. As to conditions: SK-BR-3. The essentials:
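Fluorescence polarization binding assay measuring displacement of fluorescently labeled geldanamycin from the Hsp90 ATP-binding site. Compounds were tested up to a maximum of 50 µM.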
Regarding `Nc1cccc(S(=O)(=O)Nc2ccc(O)c(-c3ccccc3O)c2)c1`, the outcome was inactive. Same read-out and setting: the value for `COc1ccc2c(c1-c1cc(NS(=O)(=O)c3ccc(C)cc3)ccc1N)OCO2` was “inactive”; that for `COc1ccc(S(=O)(=O)Nc2ccc(N)c(-c3ccccc3O)c2)cc1OC` was “inactive”.

With `O=C(O)c1cccc(S(=O)(=O)Nc2ccc(F)c(-c3c(O)ccc4c3OCO4)c2)c1`, the result was inactive. In the case of `COc1ccc(S(=O)(=O)Nc2ccc(N)c(-c3c(OC)ccc4c3OCO4)c2)cc1OC`, the outcome was inactive.

`COc1ccc2c(c1-c1cc(NS(=O)(=O)c3cc(Cl)ccc3Cl)ccc1N)OCO2`: the result was inactive. Still for that read-out and setting: the value for `O=S(=O)(Nc1ccc(F)c(-c2c(O)ccc3c2OCO3)c1)c1ccc(F)cc1` was “inactive”; that for `Cc1ccc(S(=O)(=O)Nc2ccc(N)c(-c3ccccc3O)c2)cc1` was “inactive”; that for `Cc1ccc(S(=O)(=O)Nc2ccc(O)c(-c3ccccc3O)c2)cc1` was “inactive”. Still for that read-out and setting: the result for `Nc1ccccc1S(=O)(=O)Nc1ccc(F)c(-c2c(O)ccc3c2OCO3)c1` reads “inactive”.

As for `COc1ccc2c(c1-c1cc(NS(=O)(=O)c3cccc(N)c3)ccc1N)OCO2`, the result was inactive. Same read-out and setting: the value for `O=[N+]([O-])c1ccccc1S(=O)(=O)Nc1ccc(F)c(-c2c(O)ccc3c2OCO3)c1` was “inactive”; that for `COc1ccc2c(c1-c1cc(NS(=O)(=O)c3ccccc3N)ccc1N)OCO2` was “inactive”; that for `O=[N+]([O-])c1ccccc1S(=O)(=O)Nc1ccc(O)c(-c2ccccc2O)c1` was “inactive”.

Regarding `COc1ccc(S(=O)(=O)Nc2ccc(O)c(-c3ccccc3O)c2)cc1OC`, the outcome was inactive. On to `O=C(O)c1ccc(S(=O)(=O)Nc2ccccc2-c2c(O)ccc3c2OCO3)cc1`, for which the result was inactive. On the same count and under the same terms, the value for `Nc1cccc(S(=O)(=O)Nc2ccc(F)c(-c3c(O)ccc4c3OCO4)c2)c1` was “inactive”; that for `COc1ccc2c(c1-c1cc(NS(=O)(=O)c3cccc([N+](=O)[O-])c3)ccc1N)OCO2` was “inactive”; that for `O=[N+]([O-])c1cccc(S(=O)(=O)Nc2ccc(O)c(-c3ccccc3O)c2)c1` was “inactive”. The same measure, in the same setting: the result for `COc1ccc2c(c1-c1cc(NS(=O)(=O)c3ccccc3[N+](=O)[O-])ccc1N)OCO2` reads “inactive”; that for `N#Cc1cc(S(=O)(=O)Nc2cccc(-c3c(O)ccc4c3OCO4)c2)ccc1F`, “inactive”; that for `N#Cc1cc(S(=O)(=O)Nc2ccccc2-c2c(O)ccc3c2OCO3)ccc1F`, “inactive”.

`Nc1ccc(NS(=O)(=O)c2cc(Cl)ccc2Cl)cc1-c1ccccc1O`: the result was inactive. Same read-out and setting: the value for `O=[N+]([O-])c1cccc(S(=O)(=O)Nc2ccc(F)c(-c3c(O)ccc4c3OCO4)c2)c1` was “inactive”.

Take `O=S(=O)(Nc1ccccc1-c1c(O)ccc2c1OCO2)c1cc(Cl)ccc1Cl`: the result was inactive.

As for `Nc1ccc(NS(=O)(=O)c2ccccc2)cc1-c1c(O)ccc2ccccc12`, the outcome was inactive.

`Nc1ccccc1S(=O)(=O)Nc1ccc(O)c(-c2ccccc2O)c1`: the result was inactive.

The record behind these values is ChEMBL document CHEMBL1144185, “Synthesis and SAR study of N-(4-hydroxy-3-(2-hydroxynaphthalene-1-yl)phenyl)-arylsulfonamides: heat shock protein 90 (Hsp90) inhibitors with submicromolar activity in an in vitro assay” (Bioorg Med Chem Lett, 2008).
